Only some compounds are listed: those with a hit (about 5.1% of all), similar ones and a draw of the others.
NF-kB expr up = compounds increasing NF-kB expression in human neuronal cells | AID 1239 | hit rate 1.6% among 190,000 | NF-kB reporter expression; hits give high values | fold change at 12.5 µM; in the data active = fold change above about 3.3
STAT1 blocker = inhibitors of IFN-gamma induced STAT1 signaling. NIH 3T3 STAT1-luciferase reporter, luminescence. inhibition, % at 5.5 µM. hit rate 0.35% among 200,000. AID 920;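 active = inhibition above a set limit, the mean inhibition across all tested compounds plus 3 SD, cut at about 34% in these data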;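 note: 0% = IFN-gamma with DMSO and 100% = IFN-gamma with 300 µM nifuroxazide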
STAT1 activator = STAT1 signaling activation | NIH 3T3 STAT1-luciferase reporter, IFN-gamma, luminescence; 100% = IFN-gamma alone, no compound | activation (% of control), % at 5.5 µM | hit rate 2.6% among 200,000;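 active = activation above the screen-wide mean activation plus 3 SD, cut at about 130% in these data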;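 note: raw ratio to IFN-gamma control signal so 100% means no change and 0% no light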
STAT3 blocker = STAT3 signaling inhibition; AID 862; U3A cells, IL-6 STAT3-luciferase reporter, luminescence; host cell line lacks STAT1; inhibition, % at 5.5 µM; hit rate 0.89% among 190,000;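 active = inhibition above the mean inhibition across all screened compounds plus 3 SD, cut at about 44% in these data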;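 note: 0% = DMSO only wells and 100% = 100 µM nifuroxazide control wells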
APP 5'UTR act = activates APP 5'UTR luciferase reporter. SH-SY5Y APP 5'UTR luciferase reporter, luminescence; zero percent = DMSO vehicle wells. activation, % at 2 µM. hit rate 1% among 190,000. AID 1276;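 active = activation above a set limit, based on mean plus 3 SD of controls, cut at about 140% in these data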
STAT3 activator = activators of IL-6 induced STAT3 signaling; AID 871; hit rate 0.91% among 190,000; activation (% of control), % at 5.6 µM; U3A cells, IL-6 STAT3-luciferase reporter, luminescence; 100% = signal with IL-6 EC80 alone;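 active = activation above the screen-wide mean of compound activation plus 3 SD, cut at about 130% in these data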;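 note: 0% = background luminescence of wells with medium and substrate only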
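Material: STAT1-lacking human U3A cells, STAT3 luciferase reporter | Benchmarks: IL-6-only wells as 100% reference | Probe or stimulus: IL-6 (33 ng/mL) | Timing: Compound 1 h, then IL-6 6 h at 37 °C | Detection: Luminescence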
* = called active by the depositor; . = not tested or not shown.

SMILES	NF-kB expr up	STAT1 blocker	STAT1 activator	STAT3 blocker	APP 5'UTR act	STAT3 activator
O=C(COn1nnc2ccccc21)NCC1CCCCC1	1.92	-31.2	129.1*	-7.4	5.6	109.2
CN(C)c1ccc(/C=C/C(=O)c2ccccc2O)cc1	3.47*	-15.8	114.7	21.1	136.8*	85.6
COc1ccccc1OC(C)C(=O)Nc1nc(-c2ccc(S(=O)(=O)N3CCOCC3)cc2)cs1 (configuration not stated)	0.87	5.5	95.1	-6.4	-10.4	107.5
Nc1nc(CSc2ncn(-c3ccccc3)n2)cs1	2.79	-34.9	132.1*	-5.3	107.0	108.6
CC1(C)Oc2ccc(NC(=O)c3ccco3)cc2O1	3.02	-31.5	128.7*	19.7	115.7	86.4
CCC(=O)Nc1ccc(NC(=O)c2ccco2)cc1	1.88	-33.7	130.6*	8.5	39.6	96.2
COc1ccc(C(=O)NCCSc2ccccn2)cc1	3.92*	-59.7	152.9*	14.9	242.2*	91.0
Cc1cccc(C2c3[nH]c4ccccc4c3CCN2C(=O)c2cc3c([nH]c2=O)CCCC3)n1 (configuration not stated)	0.65	13.4	87.3	-24.6	-5.3	127.3
C/C(=N\Nc1cccc(C(=O)O)c1)c1ccc(Cl)s1	2.1	-37.3	134.8*	8.5	85.6	97.8
Cc1ccc2sc(NC(=O)CSc3nc(C)cc(C)c3C#N)nc2c1	6.54*	8.3	92.5	32.6	94.0	76.1
O=C(NCc1ccco1)c1sc2cc(F)ccc2c1Cl	1.66	-6.8	111.2	23.6	22.1	81.9
O=C(Nc1nc2ccc(Cl)cc2s1)C1CCCO1 (configuration not stated)	4.63*	-47.6	143.5*	16.5	101.9	90.4
COc1ccc(-c2cc3c(nn2)-c2ccccc2C3=O)cc1	1.55	62.1*	42.0	91.8*	45.2	25.3
Cc1ccc(C(=O)CSc2nsc(C)c2C#N)cc1	6.04*	-9.9	108.8	-6.1	156.3*	107.2
Cc1cccc(/C(N)=N/OC(=O)COc2ccccc2Cl)c1	1.69	-39.9	135.2*	0.8	48.9	103.4
COC(=O)c1cc2n(n1)CCN(Cc1ccc(F)cc1)C2=O	1.12	-1.9	101.7	3.0	-7.6	102.3
Cc1ccccc1OCC(=O)NNC(=O)CN1C(=O)c2ccccc2C1=O	0.88	-1.5	101.3	2.2	8.7	100.8
Cc1cc(C)c(C#N)c(SCC(=O)Nc2nnc(-c3ccccc3)s2)n1	1.17	0.0	100.0	13.0	11.4	90.1
CC1CCCCC1NCC(=O)NCc1ccc(F)cc1 (configuration not stated)	1.1	1.8	98.2	7.7	-0.6	98.3
CCOC(=O)C1CCCN(C(=O)c2ccc(Cl)c(S(=O)(=O)N3CCCCC3)c2)C1 (configuration not stated)	1.04	1.2	98.7	11.1	49.3	92.8
CCOc1ccc(OCCSc2nnnn2C2CCCCC2)cc1	0.95	3.2	97.1	6.9	-5.6	98.6
CCOc1ccc(N2CC(C(=O)NC3=NCCS3)CC2=O)cc1 (configuration not stated)	1.21	-5.0	103.1	-7.6	-22.4	110.6
CS(=O)(=O)N1CCc2cc(C(=O)OCC(=O)c3ccccc3)ccc21	3.99*	-56.6	156.1*	-13.4	8.3	111.0
Oc1ccc(/C=N/Nc2ncc(Br)cn2)c(O)c1	5.01*	-12.8	111.6	12.9	18.8	93.0
Cc1ccc(C(=O)CCNc2ccc(F)c(Cl)c2)o1	5.36*	-5.8	106.8	20.3	31.3	86.6
SMILES	NF-kB expr up	STAT1 blocker	STAT1 activator	STAT3 blocker	APP 5'UTR act	STAT3 activator
Cc1noc(C)c1COC(=O)c1ccccc1NC(=O)c1ccco1	0.91	0.2	99.4	12.5	0.5	93.8
COc1cc(NC(=O)CC(C)C)ccc1NC(=O)c1ccco1	.	-45.2	141.3*	15.8	97.0	89.7
COc1ccc2c(C)cc(Sc3nnnn3-c3ccccc3)nc2c1	3.39*	0.9	99.2	32.4	-0.6	73.8
COc1ccc2c(c1)oc(=O)c1ccccc12	1.52	-20.5	117.7	11.3	14.1	91.9
Cc1ccc(C)c2nc3sc(C(=O)N4CCOCC4)c(N)c3cc12	1.87	-49.0	143.5*	-1.3	64.0	103.1
COc1ccc(-c2cc(C(=O)NC3=NCCS3)c3ccccc3n2)cc1OC	0.51	-15.2	114.4	-18.2	-11.4	114.3
COc1ccccc1-n1cnc2cc(NCc3cccs3)ccc21	3.34*	-13.9	112.9	-18.2	-93.1	116.3
Cc1nc(C)c(CC(=O)N2CCc3c([nH]c4ccccc34)C2c2ccccn2)s1 (configuration not stated)	.	6.1	92.9	10.0	9.3	95.6
CCOc1nc(C)ccc1-c1noc(-c2ccncc2)n1	1.28	-8.3	107.6	1.5	23.7	102.4
CC(C)CC1c2[nH]c3ccccc3c2CCN1C(=O)c1cnccn1 (configuration not stated)	2.98	-51.5	146.0*	-61.0	90.2	170.8*
Cn1nc(C(=O)Nc2nc3ccc(S(C)(=O)=O)cc3s2)ccc1=O	0.83	0.8	99.2	8.9	-12.6	91.5
CCOC(=O)c1c(C)c(C(=O)Nc2cc(F)ccc2F)c(C)n1C	4.33*	-3.1	102.8	-0.2	5.0	102.8
Cc1cc2nc(-c3ccc(SCC(=O)N4CCc5ccccc54)nc3)[nH]c2cc1C	1.5	-43.7	139.1*	-35.6	110.0	137.5*
Cc1cc(NC(=O)Nc2cccc(C)c2C)no1	0.8	-3.1	103.0	27.6	-0.2	82.4
Cc1nc(NCc2ccco2)c2c(C)c(C)sc2n1	1.3	-72.4	193.2*	-46.9	-3.5	138.7*
O=C(NCc1ccc(Cl)cc1)C1CCN(S(=O)(=O)c2ccc(F)cc2)CC1	0.9	-6.6	106.3	-4.2	0.6	103.1
CCOC(=O)c1c(C)[nH]c(C(=O)NNC(=O)c2ccccc2)c1C	3.42*	-50.9	145.8*	-0.1	164.4*	110.1
O=C(Nc1nc(-c2ccc(Cl)cc2Cl)cs1)c1ccc(OCC2CCCO2)cc1 (configuration not stated)	0.52	-9.1	108.0	5.2	11.1	98.0
O=C(/C=C/Sc1ccccc1)c1ccccc1	5.22*	-12.6	111.7	7.0	18.3	91.9
COc1cc(C(=O)Nc2ccc3c(c2)OCCO3)ccc1OC(F)F	3.37*	-40.5	139.6*	-6.1	74.9	108.8
Oc1ccc(/C=N/Nc2cccc3cccnc23)c(O)c1	11.3*	12.8	89.0	25.0	49.2	84.7
O=C(c1ccc(Cl)cc1)c1cnc(-c2ccc(Cl)cc2)s1	1.09	10.9	90.3	11.8	12.3	91.9
COc1ccc(NS(=O)(=O)c2cccc(C(=O)N/N=C/c3ccccn3)c2)cc1	0.93	13.2	88.3	6.4	0.8	95.3
Cc1ccccc1OCc1nc2ccccc2[nH]1	4.25*	-32.6	130.5*	24.2	131.4	83.5
CCOc1ccc(CNC(=O)CCCOc2cc(=O)n(C)c3ccccc23)cc1	1.36	6.1	94.4	9.4	-6.5	93.5
O=c1oc2ccccc2cc1-c1ccc(O)cc1	2.6	-32.8	133.6*	-15.4	47.4	110.1
O=C(/C=C\c1ccco1)c1ccc(NC(=O)c2ccco2)cc1	2.31	-29.6	125.6	-2.3	132.5	106.0
O=C(Nc1ccccc1Oc1ccccc1)c1cc([N+](=O)[O-])ccc1Cl	0.64	4.6	95.8	2.0	2.4	97.8
CCSc1nnc(-c2ccccc2N=Cc2c(C)[nH]n(-c3ccccc3)c2=O)c(=O)[nH]1	1.25	-1.9	101.9	-4.0	21.0	102.0

Bioassay records as filed in PubChem BioAssay.
